# PubChem BioAssay
# Calls of active or inactive are those of the source.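 The calls were made as follows, unless noted: active = viability at or below 10% of carrier control in both of two separate runs; inconclusive = viability at or below 10% in only one of the two runs; inactive = the rest.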
# Columns and labels:
# [1] = reduced viability of SK-BR-3 breast cancer cells – cell-based, 24 h, human, pilot screen (AID 572); conditions: SK-BR-3 viability, CellTiter-Glo luminescence, at 10 µM, stronger effect = lower value;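 also: compound exposure lasted between 18 and 24 h rather than exactly 24 h; 100% = carrier-treated control wells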
# [2] = HUVEC growth inhibition – cell-based, human, primary screen (AID 575;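 active = viability at or below 30% in both replicate assays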;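 also: 100% = median of untreated cell wells with 0.1% DMSO on each plate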); conditions: HUVEC proliferation, CellTiter-Glo luminescence, 72 h; at 10 µM; stronger effect = lower value
# Outline: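 Timing: 72 h treatment at 37 °C; material: HUVEC primary cells; technique: CellTiter-Glo luminescence measuring cellular ATP; controls: vehicle and MePR control wells; measure: percent of median DMSO-control luminescence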
# [3] = H69AR cell proliferation blockers – human, duplicate replicates, primary screen (AID 580;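 active = viability at or under a set limit in both replicates, limit being median viability minus 3 SD, cut at about 48% in these data, passing the limit was not always enough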;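 also: 100% = mean luminescence of untreated wells and 0% = no signal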); conditions: H69AR lung tumor cells viability, ATP luminescence, 72 h; at 10 µM; stronger effect = lower value
# [4] = MRP1 drug-resistance reversers in H69AR cells – cell-based, doxorubicin co-treatment, pilot screen (AID 601;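 active = viability loss from added drug above about 55%, and viability with drug at most 40%, in both replicates, limit read from the data, passing the limit was not always enough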); conditions: CellTiter-Glo, 72 h, at 10 µM; for differential viability (reversal): stronger effect = higher value
# [5] = yeast transport mutant growth inhibition pilot in 384-well plates, post-Golgi transport modulator project (AID 636; in the data active = inhibition above about 31%); conditions: absorbance 615 nm, about 18 h, stronger effect = higher value
# [6] = growth suppression of yeast trafficking mutant, preliminary HTS, modulators of trafficking downstream of Golgi apparatus project, 1536-format plate, OD 615 nm (AID 637; in the data active = inhibition above about 30%); conditions: yeast transport mutant growth, absorbance 615 nm, 18 h; stronger effect = higher value
# [7] = H69AR cells + 2 uM doxorubicin, measured here: viability with 2 uM doxorubicin, stronger effect = lower value
# [8] = H69AR cells, compound alone cytotoxicity
Structure (SMILES),viability [1],viability [2],viability [3],differential viability (reversal) ([4]; H69AR cells + 2 uM doxorubicin),"viability [4, 7] [%]","viability [4, 8] [%]",inhibition [5],inhibition [6]
CCc1cccc(NC(=O)CN(C)S(=O)(=O)c2cccc3nsnc23)c1,92% (inactive),90.3% (inactive),91.8% (inactive),7.68% (inactive),84.1,91.8,-5.68% (inactive),-2.55% (inactive)
COc1ccc(S(=O)(=O)NCCCN2CCOCC2)c2ccccc12,102% (inactive),101% (inactive),86.8% (inactive),5.68% (inactive),81.1,86.8,-6.53% (inactive),-0.18% (inactive)
O=C(Nc1nnc(SCC(=O)N2CCCCC2)s1)C1CCCCC1,81% (inactive),103% (inactive),101% (inactive),12.6% (inactive),88.8,101,-2.13% (inactive),0.73% (inactive)
CC(=O)c1ccc(NC(=O)CCc2c(C)nc3ncnn3c2C)cc1,100% (inactive),87.5% (inactive),93.1% (inactive),6.04% (inactive),87.1,93.1,-1.3% (inactive),-5.08% (inactive)
Cc1cc(C(=O)NCc2cccnc2)no1,77% (inactive),108% (inactive),99.2% (inactive),6.27% (inactive),93,99.2,-4.52% (inactive),1.61% (inactive)
COc1cccc(/C=N/n2c(-c3ccco3)nc3ccccc3c2=O)c1,71% (inactive),105% (inactive),73.2% (inactive),-12.3% (inactive),85.4,73.2,-6.76% (inactive),2.36% (inactive)
CSc1c(C#N)c(N)c(C#N)c2c1COC(C)(C)C2,94% (inactive),90.1% (inactive),88% (inactive),-1.11% (inactive),89.1,88,-11.1% (inactive),2.1% (inactive)
CNC(=O)Oc1ccc2c(c1)[C@]1(C)CCN(C)[C@@H]1N2C,112% (inactive),104% (inactive),93.9% (inactive),-7% (inactive),101,93.9,-3.12% (inactive),2% (inactive)
Cc1ccc(-n2c(N)c(C(N)=O)sc2=S)cc1,87% (inactive),112% (inactive),87.9% (inactive),-0.38% (inactive),88.3,87.9,-3.24% (inactive),0.73% (inactive)
